Test results taken from ChEMBL document CHEMBL3124880, “4-(3-Chloro-5-(trifluoromethyl)pyridin-2-yl)-N-(4-methoxypyridin-2-yl)piperazine-1-carbothioamide (ML267), a potent inhibitor of bacterial phosphopantetheinyl transferase that attenuates secondary metabolism and thwarts bacterial growth” (J Med Chem, 2014).
In brackets after ≈: the same amount, converted by molar mass. Activity calls are given as the source filed them.

Tests used:
HepG2 = assay: Cytotoxicity against human HepG2 cells assessed as cellular ATP content after 48 hrs by CellTiter-Glo assay; assay type: cell-based; conditions: HepG2, 48 h
In short: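 HepG2 cells exposed to compound; viability read as cellular ATP by luciferase-coupled CellTiter-Glo.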

[1] = Half life in CD-1 mouse at 3 mg/kg, iv; assay type: ADME, organism-based; design: dose 3 mg/kg, route intravenous; conditions: in vivo
In short: (§1)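 Male CD1 mice, 6–8 weeks old. Dosed iv at 3 mg/kg or ip at 30 mg/kg as a solution in 5% DMSO/10% Solutol in water. Plasma sampled in triplicate at eight time points over 24 h.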

Staphylococcus aureus [2] = assay: Antibacterial activity against Staphylococcus aureus isolated from kidney of 30 mg/kg, ip compound-treated Swiss Webster mouse septicemia model assessed as growth inhibition; assay type: functional, organism-based; design: dose 30 mg/kg
In short: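 Bacteria harvested from the kidneys of septic mice treated with vehicle or compound, five isolates taken per crude sample. MICs measured in parallel with the parental USA500 strain.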

Bacillus subtilis [3] = assay: Antibacterial activity against Bacillus subtilis OKB105 assessed as inhibition of surfactin production after 28 hrs by LC-MS analysis; assay type: functional, organism-based
In short: (§2)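 B. subtilis OKB105 cultured with compound at 0.53 or 1.1 µg/mL against a vehicle control. Culture density and surfactin titer sampled periodically over 28 h.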

[4] = Inhibition of Bacillus subtilis AcpS-PPTase using rhodamine-CoA/BHQ-2-YbbR as substrate preincubated for 15 mins followed by substrate addition by HTS assay
In short: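 AcpS-PPTase at 100 nM final in 50 mM HEPES-Na pH 7.6, 10 mM MgCl2, 0.01% Nonidet P-40, 0.01% BSA; compound preincubated 15 min at room temperature, then rhodamine-CoA (5 μM final) and BHQ-2-YbbR (12.5 μM final) added. Fluorescence read (525 ex/598 em) at start and after 60 min; difference gives rate.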

Bacillus subtilis [5] = assay: Antibacterial activity against Bacillus subtilis HM489 assessed as growth inhibition at 1.7 ug/mL after 16 to 20 hrs by resazurin dye-based assay; assay type: functional, organism-based
In short: (§3)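 Broth microdilution. Test article from 1 μL DMSO in 50 μL cation-adjusted Mueller Hinton II (bacteria) or RPMI 1640 (fungi), plus ~1×10^3 cfu inoculum in the same medium. Incubated 16–20 h at 30–37 °C (48 h for fungi). MIC scored visually as the first well without growth; resazurin added for imaging.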

Escherichia coli [6] = assay: Antibacterial activity against Escherichia coli JW0451 containing lesion in acrB locus assessed as growth inhibition at 12.5 ug/mL after 16 to 20 hrs by broth dilution method; assay type: functional, organism-based
In short: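 E. coli BW25113 (wild type) and JW0451 (ΔacrB) tested by broth dilution in cation-adjusted Mueller Hinton II, ~1×10^3 cfu, 16–20 h. Growth shown with resazurin. Checkerboard combination with the efflux inhibitor PAβN in the wild type.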

[7] = Protein binding in plasma (unknown origin) by equilibrium dialysis; assay type: ADME, cell-free
Bacillus subtilis [8] = assay: Antibacterial activity against Bacillus subtilis OKB105 assessed as growth inhibition at 1.7 ug/mL after 16 to 20 hrs by resazurin dye-based assay; assay type: functional, organism-based
Staphylococcus aureus [9] = assay: Antibacterial activity against methicillin-sensitive Staphylococcus aureus ATCC 6538 assessed as growth inhibition at 0.8 to 100 ug/mL after 16 to 20 hrs by resazurin dye-based assay; assay type: functional, organism-based; in short: as §3
Candida albicans = assay: Antifungal activity against fluconazole-resistant Candida albicans ATCC 96901 assessed as growth inhibition at 0.8 to 100 ug/mL after 48 hrs by resazurin dye-based assay; assay type: functional, organism-based
In short: (§4)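 Broth microdilution. Inoculum from overnight liquid cultures or 2-day colonies, ~1 × 10^3 cfu per well. Compound in DMSO added to cation-adjusted Mueller Hinton II broth (bacteria) or RPMI 1640 (fungi). Incubated at 30–37 °C for 16–20 h, or 48 h for fungi.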

[10] = Metabolic stability in mouse liver microsomes measured over 1 hr in absence of NADPH; assay type: ADME, Microsome
In short: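 Mouse liver microsomes incubated with compound without NADPH over 1 h.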

Bacillus subtilis [11] = assay: Antibacterial activity against Bacillus subtilis OKB105 assessed as inhibition of surfactin production at 0.53 ug/mL after 28 hrs by LC-MS analysis relative to vehicle-treated control; assay type: functional; conditions: OKB105, 28 h
In short: (§5)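 B. subtilis OKB105 cultures grown with sublethal compound concentrations. Culture growth and surfactin titer measured periodically over 28 h; titer expressed relative to vehicle control.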

Escherichia coli [12] = assay: Antibacterial activity against Escherichia coli BW25113 assessed as growth inhibition at 0.8 to 100 ug/mL after 16 to 20 hrs by resazurin dye-based assay; assay type: functional; in short: as §3
Liver microsome [13] = assay: Drug metabolism in human liver microsomes assessed as GSH adduct formation at 50 uM after 60 mins by LC-MS/MS analysis in presence of NADPH; assay type: ADME; conditions: 1 h
Bacillus subtilis [14] = assay: Antibacterial activity against Bacillus subtilis 168 assessed as disruption of cell membrane integrity at 10 times MIC after 15 mins by Syto9/propidium iodide staining-based BacLight LIVE/DEAD microscopic analysis; assay type: functional, organism-based; conditions: subsp. subtilis str. 168
[15] = Chemical stability of the compound in HEPES buffer at room temperature measured over 48 hrs by LC/MS analysis; assay type: physicochemical
In short: (§6)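 Compound held in aqueous media over pH 2–9 and in PBS and HEPES buffers, then monitored for degradation.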

Bacillus subtilis [16] = assay: Antibacterial activity against Bacillus subtilis 168 assessed as growth inhibition after 16 to 20 hrs by resazurin dye-based assay; assay type: functional; conditions: subsp. subtilis str. 168; in short: as §3
[17] = Clearance in CD-1 mouse at 3 mg/kg, iv; assay type: ADME, organism-based; design: dose 3 mg/kg, route intravenous; conditions: in vivo; in short: as §1
[18] = Chemical stability of the compound in aqueous media at pH 2 to 9 at room temperature measured over 5 hrs by LC/MS analysis; assay type: physicochemical; conditions: buffer, pH 2, 5 h; in short: as §6
Bacillus subtilis [19] = assay: Antibacterial activity against Bacillus subtilis OKB105 assessed as inhibition of surfactin production at 1.1 ug/mL after 28 hrs by LC-MS analysis relative to vehicle-treated control; assay type: functional; conditions: OKB105, 28 h; in short: as §5
Bacillus subtilis [20] = assay: Antibacterial activity against Bacillus subtilis OKB105 assessed as effect on cellular density at 0.53 to 1.1 ug/mL after 28 hrs; assay type: functional, organism-based; in short: as §2
Staphylococcus aureus [21] = assay: Antibacterial activity against community-acquired methicillin-resistant Staphylococcus aureus USA500 assessed as growth inhibition at 0.8 to 100 ug/mL after 16 to 20 hrs by resazurin dye-based assay; assay type: functional, organism-based; in short: as §4
[22] = Cmax in CD-1 mouse at 3 mg/kg, iv; assay type: ADME, organism-based; design: dose 3 mg/kg, route intravenous; conditions: in vivo; in short: as §1
Liver microsome [23] = assay: Metabolic stability in mouse liver microsomes measured over 1 hr in absence of NADPH
[24] = Metabolic stability in mouse plasma at 2 hrs; assay type: ADME, cell-free; conditions: read-out: Stability
In short: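 Compound incubated in mouse plasma; stability measured at 2 h (Pharmaron).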

Bacillus subtilis [25] = assay: Antibacterial activity against Bacillus subtilis HM489 assessed as cellular ATP content after 5 hrs by BacTiter-Glo assay; assay type: functional, organism-based; conditions: HM489, 5 h
[26] = Half life in CD-1 mouse at 30 mg/kg, ip; assay type: ADME, organism-based; design: dose 30 mg/kg, route intraperitoneal; conditions: in vivo; in short: as §1
[27] = Volume of distribution in CD-1 mouse at 3 mg/kg, iv; assay type: ADME, organism-based; design: dose 3 mg/kg, route intravenous; conditions: in vivo
In short: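 Male CD1 mice, 6–8 weeks old, given 3 mg/kg iv as a solution in 5% DMSO/10% Solutol in water. Plasma sampled at eight time points over 24 h, in triplicate; MRT defined as time to eliminate 63.2% of the iv dose.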

COc1ccnc(NC(=S)N2CCN(c3ncc(C(F)(F)F)cc3Cl)CC2)c1
IC50 (HepG2): ≥ 114 µM
half-life [1]: 2.4 h
growth inhibition (GI) (Staphylococcus aureus [2]): Active
inhibition (Bacillus subtilis [3]): Dose-dependent effect
IC50 [4]: 8.1 µM
growth inhibition (GI) (Bacillus subtilis [5]): Active
growth inhibition (GI) (Escherichia coli [6]): Active
PPB [7]: 98.6%
growth inhibition (GI) (Bacillus subtilis [8]): Active
growth inhibition (GI) (Staphylococcus aureus [9]): Active
growth inhibition (GI) (Candida albicans): inactive
Stability [10]: Stable
inhibition at 0.53 µg/mL (Bacillus subtilis [11]): 33%
growth inhibition (GI) (Escherichia coli [12]): inactive
Drug metabolism (Liver microsome [13]): Not Active
Activity (Bacillus subtilis [14]): inactive
Stability [15]: Stable
MIC (Bacillus subtilis [16]): 2 µg/mL (≈ 4.63 µM)
clearance [17]: 7.2 mL/min/kg
Stability [18]: Stable
inhibition at 1.1 µg/mL (Bacillus subtilis [19]): 41%
Activity (Bacillus subtilis [20]): inactive
growth inhibition (GI) (Staphylococcus aureus [21]): Active
Cmax [22]: 4110 ng/mL
Stability (Liver microsome [23]): Stable
remaining at 2 h [24]: 100%
IC50 (Bacillus subtilis [25]): 9.3 µM
half-life [26]: 2 h
Vd [27]: 1.5 L/kg
